Source: ChEMBL document CHEMBL1134544, “Novel selective PDE4 inhibitors. 1. Synthesis, structure-activity relationships, and molecular modeling of 4-(3,4-dimethoxyphenyl)-2H-phthalazin-1-ones and analogues” (J Med Chem, 2001)

Assays:
Phosphodiesterase 4 = Phosphodiesterase 4 (Homo sapiens, UniProt P27815+Q08499+Q07343+Q08493); assay: Inhibition of PDE4 in the cytosol of human neutrophils; assay type: protein assay
How it was run: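 Cytosol of human polymorphonuclear leukocytes from leukocyte concentrates, with motapizone 1 µM to suppress platelet PDE3. [3H]cAMP hydrolysis (0.5 µM cAMP, Tris-HCl pH 7.4, 5 mM MgCl2), 5 min preincubation plus 15 min at 37 °C. Snake venom nucleotidase step, ion-exchange separation, scintillation counting.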

Phosphodiesterase 3 = Phosphodiesterase 3 (Homo sapiens, UniProt Q14432+Q13370); assay: Inhibition of PDE3 in homogenates of human blood platelets
How it was run: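 PDE3 from human blood platelet homogenates. Radiometric assay: 50 mM Tris-HCl pH 7.4, 5 mM MgCl2, 0.5 µM cAMP plus [3H]cAMP; 5 min preincubation then 15 min at 37 °C; HCl stop, Crotalus atrox 5'-nucleotidase, QAE Sephadex separation, blank-corrected counts. Inhibitors at 0.5% DMSO final; IC50 by nonlinear regression; two independent determinations in triplicate.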

How did the “Log IC50” value (Phosphodiesterase 4) turn out when `COc1ccc(C2=NN(c3ccccc3)C(=O)[C@@H]3CC=CC[C@@H]23)cc1OC` was run?
Its value is -6.1.

Which “Log IC50” value (Phosphodiesterase 4) does the source give for `COc1ccc(C2=NN(c3ccccc3)C(=O)[C@@H]3CCCC[C@@H]23)cc1OC` here?
The value was -5.1.

For `COc1ccc(-c2nn(-c3ccccc3)c(=O)c3ccccc23)cc1OC`, which “Log IC50” value (Phosphodiesterase 4) is on record?
The value was -5.8.

Which “Log IC50” value (Phosphodiesterase 3) does the source give for `COc1ccc(C2=NN(Cc3ccccc3)C(=O)CC2)cc1OC` here?
The value was -5.3.

And the “Log IC50” value (Phosphodiesterase 4)?
Its value is -7.1.

`COc1ccc(C2=NN(Cc3ccccc3)C(=O)[C@@H]3CCCC[C@H]23)cc1OC` was tested. Which “Log IC50” value (Phosphodiesterase 4) did it give?
The value was -8.1.

Which “Log IC50” value (Phosphodiesterase 4) does the source give for `COc1ccc(-c2nn(Cc3ccccc3)c(=O)c3c2CCCC3)cc1OC` here?
Its value is -5.8.

With `COc1ccc(C2=NNC(=O)[C@@H]3CCCC[C@@H]23)cc1OC` as the molecule, how does the “Log IC50” value (Phosphodiesterase 4) read?
Its value is -5.3.

With `COc1ccc(C2=NN(c3ccccc3)C(=O)[C@@H]3CC=CC[C@H]23)cc1OC` as the molecule, how does the “Log IC50” value (Phosphodiesterase 4) read?
Its value is -7.9.

For `COc1ccc(C2=NN(c3ccccc3)C(=O)C(C)C2C)cc1OC` (stereo not given), which “Log IC50” value (Phosphodiesterase 3) is on record?
Its value is < -5.

And the “Log IC50” value (Phosphodiesterase 4)?
Its value is -7.3.

For `COc1ccc(-c2nn(-c3ccccc3)c(=O)c3c2CCCC3)cc1OC`, which “Log IC50” value (Phosphodiesterase 4) is on record?
The value was -5.3.

For `COc1ccc(C2=NN(Cc3ccccc3)C(=O)[C@@H]3CC=CC[C@H]23)cc1OC`, which “Log IC50” value (Phosphodiesterase 4) is on record?
Its value is -8.4.

`COc1ccc(-c2nnc(O)c3c2CCCC3)cc1OC` was tested. Which “Log IC50” value (Phosphodiesterase 4) did it give?
Its value is -5.2.

Which “Log IC50” value (Phosphodiesterase 3) does the source give for `COc1ccc(C2=NN(c3ccccc3)C(=O)C(C)C2)cc1OC` (stereo not given) here?
Its value is < -5.

And the “Log IC50” value (Phosphodiesterase 4)?
Its value is -6.9.

Which “Log IC50” value (Phosphodiesterase 3) does the source give for `COc1ccc(C2=NN(c3ccccc3)C(=O)CC2C)cc1OC` (stereo not given) here?
Its value is < -5.

And the “Log IC50” value (Phosphodiesterase 4)?
Its value is -6.8.

For `COc1ccc(-c2nnc(O)c3ccccc23)cc1OC`, which “Log IC50” value (Phosphodiesterase 4) is on record?
Its value is -5.8.

`COc1ccc(-c2nn(Cc3ccccc3)c(=O)c3ccccc23)cc1OC` was tested. Which “Log IC50” value (Phosphodiesterase 4) did it give?
Its value is -6.5.

With `COc1ccc(C2=NNC(=O)CC2)cc1OC` as the molecule, how does the “Log IC50” value (Phosphodiesterase 3) read?
Its value is -5.6.

And the “Log IC50” value (Phosphodiesterase 4)?
Its value is -5.9.

For `COc1ccc(C2=NN(c3ccccc3)C(=O)[C@@H]3CCCC[C@H]23)cc1OC`, which “Log IC50” value (Phosphodiesterase 4) is on record?
The value was -7.6.

For `COc1ccc(C2=NN(c3ccccc3)C(=O)CC2)cc1OC`, which “Log IC50” value (Phosphodiesterase 3) is on record?
The value was < -5.

And the “Log IC50” value (Phosphodiesterase 4)?
The value was -6.4.

With `COc1ccc(C2=NNC(=O)CC2C)cc1OC` (stereo not given) as the molecule, how does the “Log IC50” value (Phosphodiesterase 3) read?
Its value is -6.6.

And the “Log IC50” value (Phosphodiesterase 4)?
Its value is -6.5.

For `COc1ccc(C2=NNC(=O)[C@@H]3CC=CC[C@H]23)cc1OC` (relative stereo), which “Log IC50” value (Phosphodiesterase 4) is on record?
Its value is -7.

Which “Log IC50” value (Phosphodiesterase 4) does the source give for `COc1ccc(C2=NNC(=O)[C@@H]3CCCC[C@H]23)cc1OC` (relative stereo) here?
Its value is -6.4.

How did the “Log IC50” value (Phosphodiesterase 3) turn out when `COc1ccc(C2=NNC(=O)C(C)C2C)cc1OC` (stereo in doubt; 3d) was run?
Its value is < -5.

What about the “Log IC50” value (Phosphodiesterase 4) of the same molecule?
The value was -6.7.

What does the source list for `COc1ccc(C2=NNC(=O)C(C)C2C)cc1OC` (stereo in doubt; 3e)?
Log IC50 (Phosphodiesterase 3): -5.4; Log IC50 (Phosphodiesterase 4): -6.2

`O=c1c2cccnc2c(-c2cccc([N+](=O)[O-])c2)nn1Cc1ccncc1` [PYRIDOPYRIDAZINONE] was tested. Which “Log IC50” value (Phosphodiesterase 4) did it give?
Its value is -8.3.

Which “Log IC50” value (Phosphodiesterase 3) does the source give for `COc1cc(-c2ccc(=O)[nH]n2)ccc1OC(F)F` [ZARDAVERINE] here?
The value was -6.2.
